High-throughput results deposited in PubChem by several laboratories.
Most compounds without a hit are left out; they make up all but 2.3% or so of the library.
EBNA-1 inhibitor: EBNA-1 DNA-binding inhibitors, primary screen, biochemical, fluorescence polarization; inhibition, % at 14.8 µM; 0.34% of 300,000 active; AID 1950, 2009; in the data active = inhibition above about 28%
HCV NS3 hel inh: inhibitors of HCV NS3 helicase, primary screen, biochemical, Cy5 molecular beacon fluorescence; 0.56% of 290,000 active; inhibition, % at 10.9 µM; AID 1800, 2009; Hepatitis C virus NS3 helicase; NS3 helicase DNA unwinding;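 active = inhibition above the mean of all tested compounds plus 3 SD, set per campaign, cut at about 35% in these data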;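 also: 0% = DMSO wells and 100% = thioflavine S control wells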
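System: NS3 helicase fragment of HCV / Schedule: 1 h at 25 °C / Control set: DMSO alone as 0% and 110 µM thioflavine S as 100% / Reagent: Cy5/quencher beacon DNA duplex and ATP to start / Technique: Cy5 fluorescence / Replication: singlicate / Evaluation: % inhibition of end-to-start signal ratio versus controls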
EBV gp42 block: Epstein-Barr virus gp42 inhibitors, primary screen, biochemical, uHTS, fluorescence polarization; 0.42% of 220,000 active; Fluorescence polarization binding assay, mP read-out; inhibition, % (tested at 21.74 µM); Glycoprotein 42 (Epstein-Barr virus (strain AG876)), Q1HVG2; in the data active = inhibition above about 50%
Target sequence (Q1HVG2 whole entry, looked up): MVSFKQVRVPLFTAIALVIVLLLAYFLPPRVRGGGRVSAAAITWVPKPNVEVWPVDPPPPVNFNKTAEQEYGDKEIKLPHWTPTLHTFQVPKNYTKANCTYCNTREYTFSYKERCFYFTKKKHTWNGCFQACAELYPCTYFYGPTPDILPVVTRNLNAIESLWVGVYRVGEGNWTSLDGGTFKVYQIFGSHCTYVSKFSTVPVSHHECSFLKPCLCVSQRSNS
core dimer inh: inhibitors of HCV core protein dimerization, primary screen, biochemical, TR-FRET, high-throughput | TR-FRET GST/Flag-core106 dimerization, 1536-well | inhibition, % at 5 µM | 0.33% of 300,000 active | AID 1899, 2009;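 active = inhibition above the mean of all tested compounds plus 3 SD, set per screening campaign, cut at about 45% in these data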
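System: GST/Flag-tagged HCV core106 proteins. Incubation: compound-protein-antibody incubation 4 h at 22.5 °C. Technique: HTRF with 340 nm excitation, 617/671 nm emission. Medium: KF-containing HEPES buffer, pH 7.45, DTT, CHAPS, BSA. Read-out: inhibition (%) from 671 over 617 nm ratio. Also added: Eu(K)-anti-GST 90 ng/mL plus XL665-anti-Flag 1 µg/mL.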
GPR7 antagonist: GPR7 receptor antagonists, primary screen, cell-based, fluorescence, single concentration | Neuropeptides B/W receptor type 1 (Homo sapiens), P48145 | GPR7-expressing cells, fluorescence antagonist assay | inhibition, % at 4.4 µM | 1.1% of 290,000 active; in the data active = inhibition above about 16%, passing the limit was not always enough;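 also: cells stimulated with the agonist NPW; 0% = agonist with vehicle and 100% = vehicle without agonist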
ZTA DNA inh: counter-screen for EBNA-1 inhibitors: inhibitors of Epstein-Barr virus ZTA; ZTA-DNA binding, fluorescence polarization; 0.15% of 320,000 active; AID 2234; P03206; inhibition, % at 11 µM; in the data active = inhibition above about 33%
Target sequence (P03206 whole entry, looked up): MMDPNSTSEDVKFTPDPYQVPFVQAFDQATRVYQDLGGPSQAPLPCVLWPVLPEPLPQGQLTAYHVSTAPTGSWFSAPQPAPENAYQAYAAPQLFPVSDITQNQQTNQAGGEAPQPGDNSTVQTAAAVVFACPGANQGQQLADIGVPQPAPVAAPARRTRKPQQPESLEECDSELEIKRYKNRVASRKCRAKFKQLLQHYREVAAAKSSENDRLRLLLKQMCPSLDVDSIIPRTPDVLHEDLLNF
NS3 hel confirm: HCV NS3 helicase inhibitors, retest, confirmation, biochemical, Cy5 molecular beacon fluorescence, triplicate; 31% of 1,600 active; shares compounds with HCV NS3 hel inh; inhibition, % at 10.9 µM; AID 1943, 2009; NS3 helicase DNA unwinding;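 active = inhibition above the mean of all tested compounds plus 3 SD, cutoff set per campaign, cut at about 36% in these data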
DNA FID counter: compounds displacing fluorescent DNA intercalator, artefact control for HCV NS3 helicase inhibitor project, biochemical, FID fluorescence, triplicate; shares compounds with HCV NS3 hel inh; DNA fluorescent intercalator displacement; inhibition, % at 7.9 µM; 4% of 1,600 active; AID 1945, 2009; in the data active = inhibition above about 37%;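 also: 0% = vehicle and 100% = reference compound; higher means more displacement of ethidium bromide from the DNA hairpin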
Starred values were filed as active, the others as inactive; x = no result given.

SMILES	EBNA-1 inhibitor	HCV NS3 hel inh	EBV gp42 block	core dimer inh	GPR7 antagonist	ZTA DNA inh	NS3 hel confirm	DNA FID counter
O=S(=O)(Cc1ccco1)Cc1nc(-c2ccc(Cl)cc2)cs1	3	43*	-8	0	7	-5	-14	-8
O=C(O)c1ccccc1-c1ccccc1C(=O)NNc1ccc([N+](=O)[O-])cc1	1	38*	-22	7	5	-7	-29	-6
O=C(NCc1ccco1)C(=O)NCC1OCCN1S(=O)(=O)c1cc(F)ccc1F (centres undefined)	5	49*	-7	2	-1	-2	-7	11
N#CC1=C(N)S[C@@H](C(=O)c2ccc(F)cc2)[C@@H]1c1cccs1	9	39*	-2	8	-8	-5	7	16
CC1CCc2c(sc(/N=C/c3ccco3)c2C(N)=O)C1 (centres undefined)	7	37*	3	0	-15	2	-4	1
Cc1cc(=O)c(C(=O)O)nn1-c1ccccc1	2	-4	-19	5	-9	9	x	x
N=C1/C(=C/c2ccc(OCc3ccccc3F)cc2)C(=O)N=C2SC(CC(=O)N3CCOCC3)=NN12	-21	46*	x	4	10	-13	42*	-6
Cc1ccc(C(=O)N/N=C\c2ccc(-c3ccc(Cl)c(Cl)c3)o2)cn1	17	69*	-4	4	-5	-6	-7	-7
Cc1cccc(NC(=O)NNC(=O)c2ccc3ccccc3c2)c1	x	5	x	x	-7	x	x	x
O=C(O)CN1C(=O)/C(=C\c2cc(Br)ccc2OCc2ccc(Cl)cc2Cl)SC1=S	-12	76*	x	22	-4	1	86*	52*
O=C(COc1ccccc1)N/N=C/c1ccc([N+](=O)[O-])o1	-6	41*	2	0	-6	0	-7	15
CN(C(=O)CN1C(=O)c2cc(Cl)c(Cl)cc2C1=O)C1CCS(=O)(=O)C1 (centres undefined)	-2	x	x	-1	x	3	x	x
O=C(c1ccc(NS(=O)(=O)c2cccs2)cc1)N1CCOCC1	13	12	x	-10	-11	-6	x	x
CC(OC(=O)c1cc2ccccc2cc1O)C(=O)Nc1ccc(S(N)(=O)=O)cc1 (centres undefined)	-11	8	-5	4	-4	-6	x	x
COC(=O)c1ccc(OCC(O)CN2CCN(C(=O)c3ccco3)CC2)c(OC)c1 (centres undefined)	-7	0	x	-4	-2	-22	x	x
Cc1cccc(-c2nc3ccccc3c(=O)n2NC(=S)N(C)C)c1	3	39*	-11	-4	-17	-4	-1	-10
Oc1ccccc1C=Nc1cccc2ccccc12	5	5	x	-1	12	7	x	x
CSc1sccc1/C=C(/C#N)C(=O)c1ccco1	-12	38*	x	-1	-3	-21	-37	10
COc1ccc(-c2nn(-c3ccccc3)cc2CO)cc1	2	7	-13	-1	-1	-10	x	x
COc1ccc(CNC(=O)[C@H](C)N2C(=O)N3CCc4c([nH]c5ccccc45)[C@@]3(C)C2=O)cc1OC	0	-24	x	3	10	-3	x	x
Nc1cc(Cl)nnc1Cl	x	0	-6	x	-9	x	x	x
COc1ccc(N=C2NC(=O)/C(=C\c3ccco3)S2)cc1	-13	41*	32	25	-3	0	-5	-6
CCOc1ccc(C(=O)N2CCN(c3cnn(-c4ccccc4)c(=O)c3Cl)CC2)cc1	-2	40*	0	-25	-5	3	-4	-53
COc1ccc(N2CCOCC2)c(NC(=O)c2cccs2)c1	-2	5	x	-4	-22	-11	x	x
Cc1nn(CCc2nc(-c3ccco3)cs2)c2[nH]c(=O)cc(C(F)(F)F)c12	8	46*	-14	15	0	-1	72*	-11
SMILES	EBNA-1 inhibitor	HCV NS3 hel inh	EBV gp42 block	core dimer inh	GPR7 antagonist	ZTA DNA inh	NS3 hel confirm	DNA FID counter
O=C(CCC(=O)N1CCCC1)Nc1ccc(Cl)c(Cl)c1	8	6	x	10	-3	5	x	x
CC(C)c1c(C(=O)N/N=C/c2cccc(OCc3ccc(F)cc3)c2)nnn1-c1nonc1N	-6	-12	x	15	1	4	x	x
Cc1cccc(C(C(=O)NC2CCCCC2)N(Cc2cccnc2)C(=O)c2csnn2)c1 (centres undefined)	-8	-5	x	-3	-4	1	x	x
N#C/C(=C\c1cccs1)C(=O)c1ccccc1Cl	17	41*	-16	-2	-22	5	-26	7
Cn1c(-c2ccc([N+](=O)[O-])cc2)nc2ccccc21	-2	11	-12	-1	12	-4	x	x
C=CCNC(=S)N1CCN(c2ccc([N+](=O)[O-])cc2)CC1	3	-2	-21	0	10	5	x	x
CN(C)NC1=CC(=[N+]2CCCC2)CC(C)(C)C1	5	0	-7	1	-2	13	x	x
COc1ccc(C(=O)C2CCCN(C(=O)Cn3nc(C)cc3C)C2)cc1F (centres undefined)	-13	2	-14	-4	-16	-17	x	x
O=c1nc2s/c(=C\c3ccco3)c(=O)n2nc1Cc1ccc(F)cc1	-2	47*	-4	37	2	-3	9	5
Cc1cc2nn(-c3ccc(F)cc3)nc2cc1N	7	27	x	1	-8	-15	x	x
Cc1nnnn1CC(=O)Nc1ccccc1[N+](=O)[O-]	0	-2	-13	-5	-10	16	x	x
CCCCn1c2nc3ccccc3nc2c2c(=O)n(-c3ccccc3)cnc21	13	2	8	6	-11	14	x	x
O=C(N/N=C/c1ccc([N+](=O)[O-])o1)c1cc(-c2cccc(Br)c2)nc2ccccc12	-10	41*	-7	71*	-11	-7	38*	18
CCCCN(CCCC)c1ccc(C(=O)c2ccccc2C(=O)O)c(O)c1	9	60*	4	22	8	4	76*	-14
Cc1ccc(Nc2cccccc2=O)cc1	5	45*	-6	-1	-8	-9	-16	5
